Series [1] can be described thus: melting temperature; fluorescence melt of hairpins on a sequencing array, two-state fit, raised by 9.35 °C to match UV melts. Particulars: sodium 0.088 M. The procedure, abridged: (§1)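 Hairpins were imaged by Cy3 fluorescence on a sequenced MiSeq flow cell with annealed Cy3 and quencher oligos, in 50 mM Na-HEPES pH 8.0, 25 mM NaCl, in 2.5 °C steps up to 60 °C. Bootstrapped two-state fits of normalised signals gave melting temperature and folding enthalpy. Four replicates were combined by inverse variance, and fitted temperatures were raised by 9.35 °C to match UV melts.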

Series [2] in a line: folding enthalpy; higher = less favourable; fluorescence melt of hairpins on a sequencing array, two-state fit. Particulars: sodium 0.088 M. The essentials:
as §1

On to GATCACTTGAGTGATC ((((((....)))))), for which the Tm in series [1] is 56.1 °C. Further, the folding enthalpy in series [2] is -42.4 kcal/mol.
On the same counts, the results for GATCAGAAAGCTGATC ((((((....)))))) are 43 °C and -31.6 kcal/mol.
As to GATCAGAACCTGATC ((((((...)))))), the Tm in series [1] was found to be 46.7 °C. For the same sequence, in series [2], the folding enthalpy was -36.2 kcal/mol.
With GATCAGAAGTCTGATC ((((((....)))))), the Tm in series [1] was 49 °C. In addition, in series [2], the folding enthalpy is -30 kcal/mol.
In the case of GATCAGACCCTGATC ((((((...)))))), the Tm in series [1] came to 47.7 °C. The folding enthalpy in series [2] is -33.4 kcal/mol.
Take GATCAGACCTCTGATC ((((((....)))))): in series [1], the Tm was 48.4 °C. The folding enthalpy in series [2] was -40.6 kcal/mol.
The matching figures for GATCAGACGAAAGTCATC (((..(((....)))))): 23.3 °C and -9.11 kcal/mol.
On the same counts, the results for GATCAGAGCGCTGATC ((((((....)))))) are 49.1 °C and -27.4 kcal/mol.
The matching figures for GATCAGAGGCCTGATC ((((((....)))))): 48.5 °C and -34.6 kcal/mol.
Consider GATCAGAGGCTGATC ((((((...)))))), for which, in series [1], the Tm was 48.7 °C. Moreover, in series [2], the folding enthalpy was -32.9 kcal/mol.
As for GATCAGATACCTGATC ((((((....)))))), the Tm in series [1] was found to be 48 °C. Moreover, the folding enthalpy in series [2] was -36.7 kcal/mol.
Consider GATCAGATATCTGATC ((((((....)))))), for which, in series [1], the Tm is 50.3 °C. In series [2], the folding enthalpy was -47.9 kcal/mol.
The matching figures for GATCAGATCCTGATC ((((((...)))))): 48.2 °C and -37 kcal/mol.
In the case of GATCAGATCGCTGATC ((((((....)))))), in series [1], the Tm was 48.9 °C. Also, in series [2], the folding enthalpy is -28.2 kcal/mol.
On to GATCAGATTACTGATC ((((((....)))))), for which the Tm in series [1] came out at 50 °C. Moreover, in series [2], the folding enthalpy is -30.3 kcal/mol.
On the same counts, the results for GATCAGCAAACTGATC ((((((....)))))) are 48.2 °C and -32 kcal/mol.
The matching figures for GATCAGCAACCTGATC ((((((....)))))): 46.2 °C and -33 kcal/mol.
On the same counts, the results for GATCAGCAAGCTGATC ((((((....)))))) are 58.7 °C and -33 kcal/mol.
Turning to GATCAGCACGCTGATC ((((((....)))))), the Tm in series [1] came out at 62.3 °C. For the same sequence, in series [2], the folding enthalpy is -42.1 kcal/mol.
For GATCAGCATCCTGATC ((((((....)))))), in series [1], the Tm came out at 48 °C. For the same sequence, the folding enthalpy in series [2] was -32.5 kcal/mol.
In the case of GATCAGCCACTGATC ((((((...)))))), the Tm in series [1] was found to be 48.6 °C. For the same sequence, in series [2], the folding enthalpy is -32 kcal/mol.
In the case of GATCAGCCCACTGATC ((((((....)))))), the Tm in series [1] came to 51.6 °C. Further, the folding enthalpy in series [2] is -37.6 kcal/mol.
With GATCAGCCCCTGATC ((((((...)))))), the Tm in series [1] worked out at 49.2 °C. Also, the folding enthalpy in series [2] is -36.2 kcal/mol.
As for GATCAGCCTCTGATC ((((((...)))))), the Tm in series [1] was found to be 47.9 °C. Besides, in series [2], the folding enthalpy is -38.5 kcal/mol.
On the same counts, the results for GATCAGCCTGCTGATC ((((((....)))))) are 64.1 °C and -41.5 kcal/mol.
On the same counts, the results for GATCAGCGAACTGATC ((((((....)))))) are 49.3 °C and -34.4 kcal/mol.
The matching figures for GATCAGCGACCTGATC ((((((....)))))): 47.4 °C and -31.3 kcal/mol.
Consider GATCAGCGGCTGATC ((((((...)))))), for which the Tm in series [1] was 50.7 °C. Also, the folding enthalpy in series [2] is -51 kcal/mol.
As to GATCAGCGTTCTGATC ((((((....)))))), in series [1], the Tm stood at 49.8 °C. In addition, in series [2], the folding enthalpy was -37.3 kcal/mol.
On the same counts, the results for GATCAGCTACTGATC ((((((...)))))) are 49.1 °C and -35.2 kcal/mol.
The matching figures for GATCAGCTAGCTGATC ((((((....)))))): 62.1 °C and -48 kcal/mol.
On the same counts, the results for GATCAGCTCGCTGATC ((((((....)))))) are 62.9 °C and -57.4 kcal/mol.
As for GATCAGGACACTGATC ((((((....)))))), the Tm in series [1] is 56.7 °C. In addition, the folding enthalpy in series [2] was -45.4 kcal/mol.
GATCAGGACGCTGATC ((((((....)))))): in series [1], the Tm was 54.2 °C. Also, the folding enthalpy in series [2] was -41.7 kcal/mol.
As to GATCAGGACTCTGATC ((((((....)))))), the Tm in series [1] amounted to 55.6 °C. Also, the folding enthalpy in series [2] was -40.6 kcal/mol.
GATCAGGAGACTGATC ((((((....)))))): the Tm in series [1] turned out to be 51.3 °C. In series [2], the folding enthalpy is -37.6 kcal/mol.
On the same counts, the results for GATCAGGAGTCTGATC ((((((....)))))) are 48.2 °C and -38.7 kcal/mol.
The matching figures for GATCAGGCAACTGATC ((((((....)))))): 60.6 °C and -37.6 kcal/mol.
Consider GATCAGGCCCTGATC ((((((...)))))), for which the Tm in series [1] came to 50.1 °C. For the same sequence, the folding enthalpy in series [2] was -33.9 kcal/mol.
The matching figures for GATCAGGCCGCTGATC ((((((....)))))): 51.8 °C and -41.3 kcal/mol.
The matching figures for GATCAGGCGACTGATC ((((((....)))))): 56.4 °C and -36.8 kcal/mol.
In the case of GATCAGGCGCTGATC ((((((...)))))), in series [1], the Tm worked out at 47.9 °C. Also, the folding enthalpy in series [2] is -33.8 kcal/mol.
The matching figures for GATCAGGGAAACCTGACC (.(((((....))))).): 36.3 °C and -17.2 kcal/mol.
In the case of GATCAGGGAAACCTGGTC ((.((((....)))).)), the Tm in series [1] was 47.4 °C. The folding enthalpy in series [2] is -29.2 kcal/mol.
The matching figures for GATCAGGGCTCTGATC ((((((....)))))): 55.1 °C and -38.8 kcal/mol.
With GATCAGGGGACTGATC ((((((....)))))), the Tm in series [1] is 53.8 °C. Besides, in series [2], the folding enthalpy is -32.5 kcal/mol.
Regarding GATCAGGTAACTGATC ((((((....)))))), the Tm in series [1] worked out at 57.1 °C. In series [2], the folding enthalpy is -39.9 kcal/mol.
Consider GATCAGGTAGCTGATC ((((((....)))))), for which the Tm in series [1] was found to be 53.4 °C. Further, the folding enthalpy in series [2] was -39.7 kcal/mol.
On the same counts, the results for GATCAGGTCCCTGATC ((((((....)))))) are 54.6 °C and -39 kcal/mol.
On the same counts, the results for GATCAGGTGCTGATC ((((((...)))))) are 48.6 °C and -39 kcal/mol.
On the same counts, the results for GATCAGTATTCTGATC ((((((....)))))) are 51 °C and -39.1 kcal/mol.
Consider GATCAGTCAACTGATC ((((((....)))))), for which the Tm in series [1] stood at 50.9 °C. In addition, in series [2], the folding enthalpy is -37.6 kcal/mol.
Turning to GATCAGTCCACTGATC ((((((....)))))), the Tm in series [1] turned out to be 54.3 °C. In series [2], the folding enthalpy was -37.6 kcal/mol.
On the same counts, the results for GATCAGTCGTCTGATC ((((((....)))))) are 52.3 °C and -36.5 kcal/mol.
On the same counts, the results for GATCAGTCTCTGATC ((((((...)))))) are 50.7 °C and -40.3 kcal/mol.
The matching figures for GATCAGTCTGCTGATC ((((((....)))))): 52.7 °C and -41.6 kcal/mol.
On to GATCAGTGACTGATC ((((((...)))))), for which the Tm in series [1] is 48.7 °C. For the same sequence, the folding enthalpy in series [2] was -26.2 kcal/mol.
On the same counts, the results for GATCAGTGCCTGATC ((((((...)))))) are 49 °C and -22.5 kcal/mol.
The matching figures for GATCAGTGGCCTGATC ((((((....)))))): 50.6 °C and -36 kcal/mol.
Regarding GATCAGTGGTCTGATC ((((((....)))))), in series [1], the Tm came to 51.6 °C. Further, the folding enthalpy in series [2] was -35.7 kcal/mol.
The matching figures for GATCAGTGTCCTGATC ((((((....)))))): 49.6 °C and -36.2 kcal/mol.
On the same counts, the results for GATCAGTGTCTGATC ((((((...)))))) are 50 °C and -34.8 kcal/mol.
The matching figures for GATCAGTTCGCTGATC ((((((....)))))): 54.1 °C and -44.9 kcal/mol.
Take GATCAGTTTCCTGATC ((((((....)))))): the Tm in series [1] was 50.9 °C. Also, in series [2], the folding enthalpy was -35 kcal/mol.
The matching figures for GATCAGTTTGCTGATC ((((((....)))))): 53.8 °C and -44.1 kcal/mol.
The matching figures for GATCATAAACATGATC ((((((....)))))): 43.1 °C and -31 kcal/mol.
The matching figures for GATCATAACATGATC ((((((...)))))): 50.3 °C and -37 kcal/mol.
With GATCATAACTATGATC ((((((....)))))), the Tm in series [1] came out at 48 °C. For the same sequence, the folding enthalpy in series [2] is -35.8 kcal/mol.
The matching figures for GATCATACATATGATC ((((((....)))))): 47.7 °C and -40.7 kcal/mol.
On the same counts, the results for GATCATACGAATGATC ((((((....)))))) are 44.7 °C and -34.4 kcal/mol.
With GATCATACGATGATC ((((((...)))))), the Tm in series [1] is 46.9 °C. In series [2], the folding enthalpy is -29.4 kcal/mol.
On to GATCATACTAATGATC ((((((....)))))), for which the Tm in series [1] was found to be 46.8 °C. The folding enthalpy in series [2] is -34.9 kcal/mol.
On the same counts, the results for GATCATAGAGATGATC ((((((....)))))) are 44.5 °C and -30.1 kcal/mol.
On the same counts, the results for GATCATAGCATGATC ((((((...)))))) are 49.9 °C and -37 kcal/mol.
On the same counts, the results for GATCATATAATGATC ((((((...)))))) are 49 °C and -31.6 kcal/mol.
Regarding GATCATATTTATGATC ((((((....)))))), the Tm in series [1] was 50.3 °C. The folding enthalpy in series [2] is -41.2 kcal/mol.

Values taken from the array DNA melting data of Ke et al. (doi:10.1101/2024.01.08.574731).
